High-throughput results deposited in PubChem by The Scripps Research Institute Molecular Screening Center.
PfM18AAP inh-1 – blocks P. falciparum M18 aspartyl aminopeptidase | recombinant PfM18AAP, H-Glu-NHMec fluorogenic cleavage | inhibition, % at 7.35 µM | 290,000 compounds, 1.2% hits | AID 1822;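 active = inhibition above the campaign mean inhibition over all tested compounds plus 3 SD, cut at about 28% in these data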;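 note: 0% = plate median of test compound wells and 100% = 2 mM ZnCl2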
VIM-2 inh – blocks Pseudomonas aeruginosa VIM-2 metallo-beta-lactamase | purified VIM-2, nitrocefin hydrolysis, epi-absorbance fluorescence | inhibition, % at 5.6 µM | 290,000 compounds, 0.89% hits;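 active = inhibition above the mean of all tested compounds plus 3 SD, cutoff set per screening run, cut at about 7.5% in these data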;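 note: red hydrolysis product quenches plate fluorescence so inhibitors raise well fluorescence; 0% = enzyme with DMSO and 100% = DMSO without enzyme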
IMP-1 inhibitor – inhibitors of Pseudomonas aeruginosa IMP-1 metallo-beta-lactamase | AID 1556 | purified IMP-1, nitrocefin hydrolysis, epi-absorbance fluorescence | 290,000 compounds, 0.45% hits | inhibition, % at 5.6 µM;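 active = inhibition above the mean plus 3 SD of all compounds in the same screening run, cut at about 4.5% in these data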;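 note: 0% = IMP-1 with DMSO and 100% = DMSO wells lacking enzyme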
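Assay system: purified IMP-1; Quantity: IMP-1 0.2 nM before substrate addition; Medium: HEPES buffer pH 7.1 with ZnSO4 and Brij 35; Incubation: 15 min enzyme–compound preincubation, then 25 min nitrocefin reaction, 25 °C; Signal: fluorescence quenching readout, ex 480/em 530 nm; Controls: DMSO with and without IMP-1; Repeats: singlicate testing.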
sPLA2-III inh – Blocks human group III sPLA2 activity; Q9NZ20; QFRET BODIPY PC-A2 liposome hydrolysis, fluorescence; inhibition, % at 12.2 µM; 370,000 compounds, 0.56% hits; AID 743126;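 active = inhibition above mean plus 3 SD of compounds lying within the high and low control bounds, cut at about 19% in these data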;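 note: 0% = median of test compound wells and 100% = no enzyme DMSO wells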
Target sequence (Q9NZ20 whole entry, looked up): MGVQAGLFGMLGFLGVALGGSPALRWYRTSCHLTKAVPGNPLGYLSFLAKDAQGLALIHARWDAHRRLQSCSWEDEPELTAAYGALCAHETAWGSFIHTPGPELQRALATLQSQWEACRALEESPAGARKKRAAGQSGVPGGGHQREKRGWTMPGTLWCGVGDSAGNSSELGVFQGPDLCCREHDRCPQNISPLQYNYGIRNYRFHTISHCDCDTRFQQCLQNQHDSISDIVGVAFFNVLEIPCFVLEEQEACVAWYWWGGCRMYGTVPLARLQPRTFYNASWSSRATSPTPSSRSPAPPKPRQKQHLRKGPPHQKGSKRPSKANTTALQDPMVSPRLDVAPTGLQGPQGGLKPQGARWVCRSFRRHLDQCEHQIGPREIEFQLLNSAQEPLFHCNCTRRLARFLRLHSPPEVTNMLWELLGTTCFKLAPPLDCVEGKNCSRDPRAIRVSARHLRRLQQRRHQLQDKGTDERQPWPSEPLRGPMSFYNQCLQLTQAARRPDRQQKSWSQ
PfM18AAP inh-2 – confirmation of Plasmodium falciparum M18 aspartyl aminopeptidase inhibitors; 2,400 compounds, 28% hits; recombinant PfM18AAP, H-Glu-NHMec fluorogenic cleavage; AID 2170; inhibition, % at 7.35 µM; shares compounds with PfM18AAP inh-1;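 active = mean inhibition over replicate wells above the hit cutoff set for the earlier primary screen, cut at about 29% in these data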;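 note: 0% = median of test compound wells and 100% = 2 mM ZnCl2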
CTSL1 counter – Cathepsin L (human) inhibition, confirmation; shares compounds with PfM18AAP inh-1; purified cathepsin L1, Z-Leu-Arg-MCA fluorescence; inhibition, % at 5.96 µM; 2,400 tested, under 10 active; AID 2178;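 active = average inhibition across replicates above the hit cutoff set in the earlier primary screen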;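 note: 0% = median of test compound wells and 100% = Z-Phe-Ala-diazomethylketone 1 µM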
Starred values were filed as active, the others as inactive; . = no result shown. This is a sample that favours compounds with a hit; in the whole collection about 2.4% have one here.

SMILES | PfM18AAP inh-1 | VIM-2 inh | IMP-1 inhibitor | sPLA2-III inh | PfM18AAP inh-2 | CTSL1 counter
C=CC[C@H]1c2ccccc2[C@H]2N3N=Cc4ccccc4[C@H]3[C@H](CCc3ccccc3)C(=O)N2N1C(=O)c1ccccc1 | . | . | . | 10 | . | .
CC(=O)COc1ccc2c3c(c(=O)oc2c1C)CCCCC3 | 2 | -6 | -1 | -2 | . | .
NNc1nc2c(-c3cccc(C(F)(F)F)c3)nnn2c2ccccc12 | 35* | -1 | -4 | 8 | -106 | -6
CCc1ccccc1Oc1nc(NC(C)C)nc2ccsc12 | . | . | . | 5 | . | .
Cc1ccc(NC(=O)NNC(=O)COc2ccc3ccccc3c2)cc1 | -10 | 0 | -2 | -10 | . | .
CC1=C(C(=O)Nc2cc(C(=O)N3CCN(c4ccc(Cl)cc4)CC3)ccc2C)SCCO1 | . | . | . | -2 | . | .
CCN(CC)S(=O)(=O)c1cccc(C(=O)N/N=C/c2ccc(O)c(O)c2O)c1 | 42* | 2 | -1 | 12 | 27 | 0
COc1ccc(-n2c(SCC(=O)NCc3cccs3)nc3[nH]ncc3c2=O)cc1 | 52* | 2 | -4 | -3 | 34* | 0
CC(/C=N/n1c(-c2ccccn2)n[nH]c1=S)=C\c1ccccc1 | -2 | 2 | -4 | 0 | . | .
COc1cc(OC)cc(C(=O)Nn2cnnc2)c1 | 36* | -2 | -2 | -21 | 30* | 3
CS(=O)(=O)O/N=C1\CCCCC1c1ccc([N+](=O)[O-])cc1[N+](=O)[O-] (centres undefined) | 0 | 2 | -3 | 3 | . | .
CCCCNC(=O)C[C@H]1C[C@@]2(C(=O)OC)C(=C[C@H](C3CCCC3)O[C@@H]2C)N(Cc2ccco2)C1=O | . | . | . | -6 | . | .
Cc1nc2ccccc2n1Cc1n[nH]c(=S)n1-c1ccc(Cl)cc1 | 39* | -5 | -5 | 17 | -3 | 0
CCOc1cc(/C=N/n2c(COc3ccccc3)n[nH]c2=S)ccc1O | 19 | 0 | -2 | 9 | . | .
CN(C)c1ccc(/C=C/c2cc[n+](C)cc2)cc1 | 19 | -2 | -5 | -4 | . | .
Clc1ccc(NCn2cncn2)nc1 | 78* | 2 | 0 | 5 | 63* | 4
CCN(CC)c1ccc([N+](=O)[O-])cc1/C=N/NC(=O)CC#N | 24 | -5 | -2 | -30 | . | .
Cc1csc(=O)n1CCC(=O)OCC(=O)N(C)c1c(N)n(Cc2ccccc2)c(=O)[nH]c1=O | . | . | . | 9 | . | .
Cc1ccc(NC(=O)CNC(=O)c2ccco2)c(Cl)c1 | -4 | -1 | -2 | 3 | . | .
O=[N+]([O-])c1ccc(Cl)c(CN2CCN(c3ncc(Cc4ccccc4)cn3)CC2)c1 | . | . | . | 14 | . | .
CCc1nnc(NC(=O)CSc2nnc(Cc3ccc(OC)cc3)o2)s1 | 41* | -2 | 1 | -7 | -33 | -3
Cc1nnc(N/N=C/c2cc(C)n(-c3ccc(F)cc3)c2C)n1N | 53* | -4 | -3 | 5 | 23 | -6
Oc1ccc(Br)cc1CNc1cccc2cccnc12 | 46* | 1 | 1 | -15 | -3 | 103*
Cc1ccc(S(=O)(=O)Nc2ccccc2-c2ccccc2NS(=O)(=O)c2ccc(C)cc2)cc1 | 7 | 0 | 1 | -66 | . | .
Cc1[nH][nH]c(=O)c1C(c1ccc(N(C)C)c(Br)c1)c1c(C)[nH][nH]c1=O | 36* | 0 | -2 | -45 | 17 | 5
SMILES | PfM18AAP inh-1 | VIM-2 inh | IMP-1 inhibitor | sPLA2-III inh | PfM18AAP inh-2 | CTSL1 counter
O=C(CSc1ncn[nH]1)N1N=C2/C(=C/c3ccco3)CCCC2C1c1ccco1 (centres undefined) | 36* | -1 | -4 | -43 | 1 | 1
COc1cc(CNc2ccc(CNc3ncn[nH]3)cc2)ccc1OCC(=O)NC(C)(C)C | 47* | -3 | -5 | -4 | -35 | -8
COc1ccc(/C=N/n2cnn(Cc3ccccc3Cl)c2=S)cc1 | 34* | 2 | -1 | 0 | -50 | -3
O=c1c2ccccc2n2c(=S)[nH]nc2n1-c1ccccc1 | 45* | -1 | 0 | 15 | 19 | -5
O=c1c2ccccc2cnn1Cc1n[nH]c(=S)n1-c1ccc(Cl)cc1 | 35* | 2 | -3 | 9 | 5 | -8
O=C(Nc1nc2ccccc2s1)c1ccccc1 | -1 | -3 | 0 | -4 | . | .
COc1ccc(NC(=S)Nn2cnnc2)c(OC)c1 | 72* | -4 | -5 | 3 | 80* | -3
O=C(CNC(=O)c1ccco1)OCC(=O)c1ccc([N+](=O)[O-])cc1 | 40* | -1 | 0 | -4 | -4 | 0
COCCCNC(=S)NNC(=S)Nc1ccccc1 | 40* | -4 | 0 | 12 | -14 | 6
COc1cccc(C(=O)NC(=S)Nn2cnnc2)c1OC | 73* | -2 | -3 | 8 | 60* | -9
CCOC(=O)NC(=O)/C(C#N)=C\Nc1ccc(Cl)cc1Cl | -2 | -1 | -2 | 2 | . | .
CC(C)(C)c1ccc(-c2nnc3n2N=C(c2ccc(Cl)cc2)CS3)cc1 | . | . | . | 3 | . | .
N#C/C(=C/c1ccc(O)c(O)c1)c1nc2ccccc2[nH]1 | 62* | -1 | -2 | 12 | 43* | -1
O=c1[nH]sc2ccccc12 | 50* | -2 | -4 | -5 | 30* | 2
Oc1ccccc1N=Cc1c(O)ccc2ccccc12 | 31* | -2 | -2 | 2 | -5 | 3
COc1cc(SC)ccc1C(=O)N1CCN(c2ccc(O)cc2)CC1 | 37* | -3 | -2 | -5 | -10 | -2
C(#Cc1ccccc1)C[N+]1(CC#Cc2ccccc2)CCCC1 | -6 | -1 | -5 | 0 | . | .
C=CCc1cccc(C=Nc2cc(Br)ccc2O)c1O | 10 | -2 | -4 | 9 | . | .
CCOC(=O)[C@]12CCCC=C1N(Cc1ccc(OC)cc1)C(=O)[C@@H]2CC(=O)N1CCN(C(=O)C2CC2)CC1 | . | . | . | -2 | . | .
Cc1ccc(Nc2nnc(SCc3cc(=O)n4ccsc4n3)s2)c(C)c1 | 9 | -1 | 3 | -8 | . | .
O=C(NCC1CCCO1)c1ccc2c(c1)N(Cc1ccccc1)C(=O)CS2=O (centres undefined) | 42* | 1 | -2 | -11 | -63 | -5
Cc1cc(N/N=C/c2ccc(O)cc2)nc(NS(=O)(=O)c2ccccc2)n1 | 43* | -2 | -3 | -13 | -43 | 5
Cc1ccc(CCNC(=O)c2sc3nc4n(c(=O)c3c2C)CCC4)cc1 | 3 | -2 | -1 | -1 | . | .
Clc1ccc(-c2nc3ccccn3c2CN2CCCCC2)cc1 | -3 | -2 | -3 | -1 | . | .
CC(=O)NC1=NC(=O)/C(=C/c2cc(C)n(-c3ccc(NC(C)=O)cc3)c2C)S1 | 6 | -1 | -2 | -10 | . | .
COc1cccc(/C=N/NC(=O)N/N=C/c2cccc(OC)c2O)c1O | 33* | -3 | -3 | -4 | 2 | -4
CNc1nc(NN)nc(Nc2ccccc2)n1 | 33* | -4 | -5 | -5 | 4 | 1
Cc1nn(-c2ccccc2)c2sc(C(=O)NCc3ccc(F)cc3)cc12 | . | . | . | -11 | . | .
C=CC[C@H](CC(=O)NCCO)C(=O)N[C@@H](COC(=O)[C@H](CC=C)CC(=O)OC(C)(C)C)Cc1c[nH]c2ccccc12 | . | . | . | -57 | . | .
